Source: ChEMBL document CHEMBL4715813, “Allicin-inspired pyridyl disulfides as antimicrobial agents for multidrug-resistant Staphylococcus aureus” (Eur J Med Chem, 2018)
≈ marks a conversion by molar mass, not a printed value.

Columns and labels:
[1] = tested on: Staphylococcus aureus; test: Bactericidal activity against methicillin-resistant Staphylococcus aureus ATCC 43300 assessed as bacterial killing incubated for over night; type: functional
Procedure, shortened: (§1)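 For MBC, 5 μL from each well was spotted on agar and incubated overnight; MBC is the lowest concentration with no visible growth. Ratio taken as MBC over MIC.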

[2] = tested on: Staphylococcus aureus; test: Antibacterial activity against community acquired methicillin-resistant Staphylococcus aureus BAA 1747 assessed as zone of inhibition by disc diffusion method; type: functional
[3] = tested on: Staphylococcus aureus; test: Antibacterial activity against vancomycin-resistant Staphylococcus aureus HIP11714 assessed as zone of inhibition by disc diffusion method; type: functional
[4] = tested on: Staphylococcus aureus; test: Antibacterial activity against methicillin-susceptible Staphylococcus aureus ATCC 25923 in presence of glutathione; type: functional
Procedure, shortened: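 Broth microdilution MIC: a 0.5 McFarland suspension from overnight culture was diluted 1:100 in cation-adjusted Mueller Hinton broth supplemented with glutathione 100 μM. It was exposed to serial dilutions for 20 h at 37 °C. MIC was taken as the lowest concentration with no visible growth.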

[5] = tested on: Staphylococcus aureus; test: Bactericidal activity against linezolid-resistant Staphylococcus aureus assessed as bacterial killing incubated for over night
[6] = tested on: Staphylococcus aureus; test: Ratio of MBC to MIC against vancomycin-intermediate resistant Staphylococcus aureus Mu50 ATCC 700699; type: functional; procedure, shortened: as §1
[7] = tested on: Bacillus anthracis; test: Antibacterial activity against Bacillus anthracis Sterne 34F2 assessed as zone of inhibition by disc diffusion method; type: functional
[8] = tested on: Staphylococcus aureus; test: Antibacterial activity against linezolid-resistant Staphylococcus aureus assessed as bacterial growth inhibition incubated for 20 hrs by broth dilution method; type: functional
Procedure, shortened: (§2)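 Broth microdilution: 0.5 McFarland suspension from an overnight culture, diluted 1:100 in cation-adjusted Mueller Hinton broth (CAMHB), given serial dilutions of test agent for 20 h at 37 °C. MIC is the lowest concentration with no visible growth.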

[9] = tested on: Staphylococcus aureus; test: Ratio of MBC to MIC against heterogeneous vancomycin-intermediate Staphylococcus aureus Mu3 ATCC 700698; type: functional; procedure, shortened: as §1
[10] = tested on: Staphylococcus aureus; test: Ratio of MBC to MIC against linezolid-resistant Staphylococcus aureus; type: functional; procedure, shortened: as §1
[11] = tested on: Staphylococcus aureus; test: Antibacterial activity against methicillin-susceptible Staphylococcus aureus ATCC 25923 in presence of 0.05% v/v albumin; type: functional
[12] = tested on: Staphylococcus aureus; test: Ratio of MBC to MIC against methicillin-resistant Staphylococcus aureus ATCC 43300; type: functional; procedure, shortened: as §1
[13] = tested on: Staphylococcus aureus; test: Antibacterial activity against vancomycin-intermediate resistant Staphylococcus aureus Mu50 ATCC 700699 assessed as bacterial growth inhibition incubated for 20 hrs by broth dilution method; type: functional; procedure, shortened: as §2
[14] = tested on: Staphylococcus aureus; test: Bactericidal activity against heterogeneous vancomycin-intermediate Staphylococcus aureus Mu3 ATCC 700698 assessed as bacterial killing incubated for over night; type: functional; procedure, shortened: as §1
[15] = tested on: Enterococcus faecium; test: Antibacterial activity against vancomycin-resistant Enterococcus faecium ATCC 700221 assessed as zone of inhibition by disc diffusion method; type: functional
[16] = tested on: Staphylococcus aureus; test: Antibacterial activity against hospital acquired methicillin-resistant Staphylococcus aureus ATCC 43300 assessed as zone of inhibition by disc diffusion method; type: functional
[17] = tested on: Staphylococcus aureus; test: Bactericidal activity against methicillin-susceptible Staphylococcus aureus ATCC 25923 assessed as bacterial killing incubated for over night; type: functional
Procedure, shortened: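 5 μL from each well was spotted on agar and incubated overnight. MBC was taken as the lowest concentration with no visible growth.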

[18] = tested on: Staphylococcus aureus; test: Antibacterial activity against vancomycin-resistant Staphylococcus aureus HIP11714 assessed as inhibition of bacterial growth incubated for 20 hrs by broth microdilution method; type: functional; settings: HIP11714, 20 h; procedure, shortened: as §2
[19] = tested on: Staphylococcus aureus; test: Antibacterial activity against vancomycin-resistant Staphylococcus aureus clinical isolate 10 assessed as bacterial growth inhibition after 20 hrs by broth microdilution assay; type: functional; procedure, shortened: as §2
[20] = tested on: Staphylococcus aureus; test: Antibacterial activity against methicillin-susceptible Staphylococcus aureus ATCC 25923 in presence of 5% v/v serum; type: functional
[21] = tested on: Staphylococcus aureus; test: Antibacterial activity against heterogeneous vancomycin-intermediate Staphylococcus aureus Mu3 ATCC 700698 assessed as bacterial growth inhibition incubated for 20 hrs by broth dilution method; type: functional; procedure, shortened: as §2
[22] = tested on: Staphylococcus aureus; test: Ratio of MBC to MIC against methicillin-susceptible Staphylococcus aureus ATCC 25923; type: functional; procedure, shortened: as §1
[23] = tested on: Staphylococcus aureus; test: Antibacterial activity against vancomycin-intermediate resistant Staphylococcus aureus Mu50 ATCC 700699 assessed as zone of inhibition by disc diffusion method; type: functional
[24] = tested on: Enterococcus faecalis; test: Antibacterial activity against vancomycin-susceptible Enterococcus faecalis ATCC 29212 assessed as zone of inhibition by disc diffusion method; type: functional
[25] = tested on: Staphylococcus aureus; test: Antibacterial activity against methicillin-resistant Staphylococcus aureus ATCC 43300 assessed as bacterial growth inhibition incubated for 20 hrs by broth dilution method; type: functional; procedure, shortened: as §2
[26] = tested on: Staphylococcus aureus; test: Bactericidal activity against vancomycin-intermediate resistant Staphylococcus aureus Mu50 ATCC 700699 assessed as bacterial killing incubated for over night; type: functional; procedure, shortened: as §1
[27] = tested on: Staphylococcus aureus; test: Antibacterial activity against vancomycin-intermediate Staphylococcus aureus clinical isolate 12 assessed as bacterial growth inhibition after 20 hrs by broth microdilution assay; type: functional; procedure, shortened: as §2
[28] = tested on: Staphylococcus aureus; test: Antibacterial activity against methicillin-susceptible Staphylococcus aureus ATCC 25923 assessed as bacterial growth inhibition incubated for 20 hrs by broth dilution method; type: functional; procedure, shortened: as §2
[29] = tested on: Staphylococcus aureus; test: Antibacterial activity against methicillin-susceptible Staphylococcus aureus ATCC 25923 in presence of 10% v/v serum; type: functional
[30] = tested on: Staphylococcus aureus; test: Antibacterial activity against methicillin-susceptible Staphylococcus aureus ATCC 25923 assessed as zone of inhibition by disc diffusion method; type: functional
[31] = tested on: Staphylococcus epidermidis; test: Antibacterial activity against Staphylococcus epidermidis ATCC 14990 assessed as zone of inhibition by disc diffusion method; type: functional
[32] = tested on: Staphylococcus aureus; test: Antibacterial activity against heterogeneous vancomycin-intermediate resistant Staphylococcus aureus Mu3 ATCC 700698 assessed as zone of inhibition by disc diffusion method; type: functional
[33] = tested on: Acinetobacter baumannii; test: Antibacterial activity against Acinetobacter baumannii ATCC 19606 assessed as zone of inhibition by disc diffusion method; type: functional
[34] = tested on: Escherichia coli; test: Antibacterial activity against beta-lactam resistant Escherichia coli BAA 2326 assessed as zone of inhibition by disc diffusion method; type: functional
[35] = tested on: Enterobacter cloacae; test: Antibacterial activity against Enterobacter cloacae ATCC 23355 assessed as zone of inhibition by disc diffusion method; type: functional
[36] = tested on: Acinetobacter baumannii; test: Antibacterial activity against multidrug-resistant Acinetobacter baumannii BAA 1605 assessed as zone of inhibition by disc diffusion method; type: functional
[37] = tested on: Klebsiella pneumoniae; test: Antibacterial activity against multidrug-resistant Klebsiella pneumoniae ATCC 700603 assessed as zone of inhibition by disc diffusion method; type: functional
[38] = tested on: Pseudomonas aeruginosa; test: Antibacterial activity against Pseudomonas aeruginosa ATCC 15422 assessed as zone of inhibition by disc diffusion method; type: functional
[39] = tested on: Staphylococcus aureus; test: Bactericidal activity against Vancomycin-resistant Staphylococcus aureus HIP11714 assessed as bacterial killing incubated for over night; type: functional; procedure, shortened: as §1
[40] = tested on: Staphylococcus aureus; test: Ration of MBC to MIC against Vancomycin-resistant Staphylococcus aureus HIP11714; type: functional; procedure, shortened: as §1

Row | SMILES | MBC [1] [µM] | MIC [4] [µM] | Ratio [6] | diameter of the inhibition zone (DIZ) [7] [mm] | MIC [8] [µM] | Ratio [9] | MIC [11] [µM] | Ratio [12] | MIC [13] [µM] | MBC [14] [µM] | diameter of the inhibition zone (DIZ) [15] [mm] | diameter of the inhibition zone (DIZ) [16] [mm] | MBC [17] [µM] | MIC [18] [µM] | MIC50 [19] [µM] | MIC90 [19] [µM] | MIC [20] [µM] | MIC [21] [µM] | Ratio [22] | diameter of the inhibition zone (DIZ) [24] [mm] | also measured
1 | CN[C@H](CC(C)C)C(=O)N[C@H]1C(=O)N[C@@H](CC(N)=O)C(=O)N[C@H]2C(=O)N[C@H]3C(=O)N[C@H](C(=O)N[C@H](C(=O)O)c4cc(O)cc(O)c4-c4cc3ccc4O)[C@H](O)c3ccc(c(Cl)c3)Oc3cc2cc(c3O[C@@H]2O[C@H](CO)[C@@H](O)[C@H](O)[C@H]2O[C@H]2C[C@](C)(N)[C@H](O)[C@H](C)O2)Oc2ccc(cc2Cl)[C@H]1O [VANCOMYCIN] | 0.78 (≈ 1.13 µg/mL) | 0.78 | 1 | 26 | 0.78 (≈ 1.13 µg/mL) | 1 | 0.78 | 2 | 3.13 (≈ 4.54 µg/mL) | 0.78 (≈ 1.13 µg/mL) | 0 | 21 | 1.56 (≈ 2.26 µg/mL) | > 50 | > 50 | > 50 | 0.78 | 0.78 (≈ 1.13 µg/mL) | 2 | 21 | diameter of the inhibition zone (DIZ) [2]: 20 mm; diameter of the inhibition zone (DIZ) [3]: 11 mm; MBC [5]: 1.56 µM (≈ 2.26 µg/mL); Ratio [10]: 2; diameter of the inhibition zone (DIZ) [23]: 20 mm; MIC [25]: 0.39 µM (≈ 0.565 µg/mL); MBC [26]: 3.13 µM (≈ 4.54 µg/mL); MIC50 [27]: 3.13 µM (≈ 4.54 µg/mL); MIC90 [27]: 3.13 µM (≈ 4.54 µg/mL); MIC [28]: 0.78 µM (≈ 1.13 µg/mL); MIC [29]: 0.78 µM; diameter of the inhibition zone (DIZ) [30]: 22 mm; diameter of the inhibition zone (DIZ) [31]: 24 mm; diameter of the inhibition zone (DIZ) [32]: 20 mm
2 | CCCCCCCSSc1ccccn1 | > 50 | 50 | 8 | 50 | 25 (≈ 6.04 µg/mL) | >4 | 12.5 | >8 | 3.13 (≈ 0.756 µg/mL) | > 50 | 10 | 46 | > 50 | 6.25 (≈ 1.51 µg/mL) | 6.25 (≈ 1.51 µg/mL) | 12.5 (≈ 3.02 µg/mL) | 25 | 12.5 (≈ 3.02 µg/mL) | >4 | 10 | diameter of the inhibition zone (DIZ) [33]: 0 mm; diameter of the inhibition zone (DIZ) [34]: 0 mm; diameter of the inhibition zone (DIZ) [35]: 0 mm; diameter of the inhibition zone (DIZ) [36]: 0 mm; MIC [25]: 6.25 µM (≈ 1.51 µg/mL); MBC [26]: 25 µM (≈ 6.04 µg/mL); diameter of the inhibition zone (DIZ) [37]: 0 mm; MIC50 [27]: 12.5 µM (≈ 3.02 µg/mL); MIC90 [27]: 12.5 µM (≈ 3.02 µg/mL); diameter of the inhibition zone (DIZ) [38]: 0 mm; MBC [39]: > 50 µM; MIC [28]: 12.5 µM (≈ 3.02 µg/mL); MIC [29]: 25 µM; diameter of the inhibition zone (DIZ) [30]: >50 mm; diameter of the inhibition zone (DIZ) [31]: >50 mm; Ratio [40]: >8
